Screening results deposited in PubChem by The Scripps Research Institute Molecular Screening Center.
Only some compounds are listed: those with a hit (about 1.9% of all), similar ones and a draw of the others.
M4 PAM – CHRM4 positive allosteric modulation | P08173 | CHO-K1 hM4/Gqi5, Fluo-8 calcium fluorescence, ACh EC20; 0% = ACh EC20, 100% = maximal ACh | AID 624126 | activation, % at 3 µM | 360,000 compounds, 0.4% hits;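 active = activation above its plate's cutoff, the mean activation of sample wells plus 3 SD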
Target sequence (P08173 whole entry, looked up): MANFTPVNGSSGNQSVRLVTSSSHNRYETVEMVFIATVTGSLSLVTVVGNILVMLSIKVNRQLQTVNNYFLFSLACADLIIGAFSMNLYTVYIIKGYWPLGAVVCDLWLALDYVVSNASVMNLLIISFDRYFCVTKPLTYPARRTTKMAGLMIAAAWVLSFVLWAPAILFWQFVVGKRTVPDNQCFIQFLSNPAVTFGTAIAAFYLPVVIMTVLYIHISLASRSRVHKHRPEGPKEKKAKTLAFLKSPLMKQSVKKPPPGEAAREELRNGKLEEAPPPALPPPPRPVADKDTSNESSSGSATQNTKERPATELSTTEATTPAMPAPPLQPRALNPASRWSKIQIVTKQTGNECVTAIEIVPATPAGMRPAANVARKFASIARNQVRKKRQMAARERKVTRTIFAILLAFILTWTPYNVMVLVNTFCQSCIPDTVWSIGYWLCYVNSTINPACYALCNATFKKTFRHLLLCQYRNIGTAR
M4 ag – CHRM4 agonism in calcium assay; 360,000 compounds, 0.14% hits; P08173; CHO-K1 hM4/Gqi5, Fluo-8 calcium fluorescence; vehicle 0%, full acetylcholine response 100%; activation, % at 3 µM;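 active = activation above the run mean over all test wells plus 3 SD, cut at about 32% in these data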;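 note: peak over basal fluorescence ratio per well then scaled between controls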
CHRM5 PAM – potentiates acetylcholine response at human M5 receptor; P08912; CHO-K1 hM5, Fluo-8 calcium, ACh EC20 PAM; 0% = ACh EC20, 100% = ACh EC100; activation, % at 3 µM; 360,000 compounds, 0.3% hits;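 active = activation above the run cutoff, the mean activation of all test compounds plus 3 SD, cut at about 18% in these data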
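Assay system: CHO-K1 hM5 cells / Incubation: Fluo-8 loading 80 min at 37 °C plus 30 min room temperature / Technique: Fluo-8 calcium dye fluorescence, kinetic read / Repeats: single replicate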
M4 antag – blocks acetylcholine activation of human M4 receptor; CHO-hM4 cells, ACh EC80, Fluo-8 calcium fluorescence; inhibition, % at 3 µM; 360,000 compounds, 0.73% hits; AID 624125;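 active = inhibition above its plate's cutoff, the mean inhibition of sample wells plus 3 SD, cut at about 27% in these data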
CHRM5 agonist – agonists of human muscarinic M5 receptor (CHRM5) | P08912 | CHO-K1 hM5 cells, Fluo-8 calcium fluorescence; 0% DMSO wells, 100% maximal acetylcholine response | activation, % at 3 µM | 360,000 compounds, 0.19% hits;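 active = activation above the run's mean over test compounds plus 3 SD, cut at about 23% in these data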;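 note: signal is peak over basal fluorescence ratio across the kinetic read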
CHRM5 antagonist – blocks acetylcholine activation of human M5 receptor; P08912; CHO-hM5 cells, Fluo-8 calcium fluorescence, ACh EC80; inhibition, % at 3 µM; 360,000 compounds, 0.59% hits;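 active = inhibition above a per-plate cutoff, the mean of that plate's test compounds plus 3 SD, cut at about 27% in these data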
A number is an active result; - = inactive.

SMILES | M4 PAM | M4 ag | CHRM5 PAM | M4 antag | CHRM5 agonist | CHRM5 antagonist
CCC1CCCCN1CCNS(=O)(=O)c1ccc2c(c1)oc(=O)n2C (stereo not drawn) | - | - | - | 29 | - | -
Cc1ccc(-n2nnnc2SCC(=O)NCC2(N3CCOCC3)CCCCC2)cc1 | - | - | - | - | - | -
O=C(O)CSCC(=O)N1N=C2/C(=C/c3ccccc3)CCCC2C1c1ccccc1 (stereo not drawn) | 16 | - | - | - | - | -
COc1ccc(S(=O)(=O)N2CCC(N3CCN(Cc4ccccc4)CC3)CC2)cc1 | - | - | - | 46 | - | 45
CC(=O)Nc1ccc(S(=O)(=O)N(C)c2ccc(OCCOc3cccc(C)c3)cc2)cc1 | - | - | - | 38.7 | - | -
COCCCNC(=O)/C(C#N)=C/c1c(N2CCN(c3ccc(OC)cc3)CC2)nc2c(C)cccn2c1=O | - | - | - | - | - | 31
O=C(COC(=O)[C@@H]1CC(O)CN1S(=O)(=O)c1ccc(Cl)c(Cl)c1)NC(=O)NCc1ccccc1 (stereo partly drawn) | - | - | - | - | - | -
O=C1COc2ccc(NC(=O)c3ccccc3C(=O)O)cc2N1 | - | - | - | - | - | -
Nc1c(N(CCC2=CCCCC2)C(=O)Cc2ccccc2F)c(=O)[nH]c(=O)n1Cc1ccccc1 | - | - | - | - | - | -
NC(=O)c1oc2ccccc2c1NC(=O)c1ccc(F)cc1 | - | - | - | 39 | - | -
O=C(Nc1cccc([N+](=O)[O-])c1)NN1CCCCCC1 | - | - | - | - | - | 30
O=C(NCC(=O)N(Cc1ccccc1)C(C(=O)NC1CCCC1)c1cccnc1)c1ccco1 (stereo not drawn) | 18 | - | - | - | - | -
CCN(CC)C(=O)COc1ccc(N(C)S(=O)(=O)c2ccc(NC(C)=O)cc2)cc1 | - | - | - | - | - | -
CSc1nc(N)nc2c1ncn2CC(=O)N1CCN(Cc2c(C)cc(C)cc2C)CC1 | - | - | - | - | - | 31.9
CN1CCN(CCC(=O)N2c3ccccc3Sc3ccc(Cl)cc32)CC1 | - | - | - | - | - | -
COC(=O)c1c(NC(=O)C2=COCCO2)sc(C)c1C | 25 | - | - | - | - | -
CN(C(=O)COc1ccccc1C(=O)NCCOc1ccccc1)c1ccccc1 | - | - | - | 59.6 | - | 42.6
O=C(Nc1ccc(Cl)cc1)Nc1csc([N+](=O)[O-])c1 | - | - | - | - | - | 37
Cc1csc(NC(=O)CSc2nnc(-c3ccoc3C)o2)n1 | - | - | - | - | - | -
CCn1nc(C(=O)Nc2ccc3nc(C)sc3c2)c2ccccc2c1=O | - | - | - | - | - | -
c1ccc(OCc2noc(CN3CC[C@@H]4CCCC[C@H]4C3)n2)cc1 | - | - | 21.6 | - | - | -
CC(C)[C@H](NC(=O)C1CCN(S(=O)(=O)c2ccccc2)CC1)C(=O)NCc1ccccc1 | 15 | - | - | - | - | -
O=C(CSc1nc(-c2ccccc2)cc(=O)[nH]1)N1CCOCC1 | - | - | - | - | - | 40
NCCCCNCCCN | - | - | - | - | 75 | -
CCN(CC)CCN1C(=O)c2ccccc2NC1c1ccc(F)cc1 (stereo not drawn) | - | - | - | - | - | -
SMILES | M4 PAM | M4 ag | CHRM5 PAM | M4 antag | CHRM5 agonist | CHRM5 antagonist
O=C1CCc2cc(S(=O)(=O)NCCc3ccc(Cl)cc3)cc3c2N1CC3 | - | - | - | - | - | -
O=C(Nc1cccc(S(=O)(=O)N2CCCCC2)c1)c1ccccc1NS(=O)(=O)c1ccc(F)cc1 | - | - | - | - | - | 41
NCCCCCc1nnc(SCc2ccccc2Cl)o1 | - | - | - | - | - | 28
Cc1cc(N2C(=O)C(=O)/C(=C(/O)c3ccc(F)cc3)C2c2ccc(F)cc2)no1 (stereo not drawn) | - | - | 21.1 | - | - | -
Cn1cc(Cl)c(C(=O)Nc2nc3ccc([N+](=O)[O-])cc3s2)n1 | - | - | 22.2 | - | - | -
COc1cc(-c2cc(C(=O)NCc3ccco3)c3ccccc3n2)cc(OC)c1OC | - | - | - | - | - | -
Cc1cccc(C)c1NC(=O)CNCC(=O)Nc1c(C)cccc1C | - | - | - | - | - | -
COC(=O)[C@@]1(Sc2ccc(C)cc2)CC(=O)N(c2ccc(Cl)cc2)[C@@H]1c1ccccc1 | - | - | - | - | - | -
CCCS(=O)(=O)N1CCN(C(=O)c2ccco2)CC1 | 20 | - | 19 | - | - | -
Nc1[nH]ncc1-c1ccc(Cl)cc1 | 38 | - | - | - | - | -
O=C(COC(=O)C1(c2ccccc2)CCCC1)N1CCNC1=O | - | - | - | - | - | -
CCOC(=O)N1CCN(C(=O)c2cc3c(-c4cccc(OC)c4)nn(C)c3s2)CC1 | - | - | - | - | - | -
COc1cccc(/C=C2\CCCCC2=O)c1 | - | - | 31 | - | - | -
O=C(Nc1nc(-c2ccccc2)cs1)c1ccco1 | - | - | - | - | - | -
O=C(CSc1nnc(Cc2cc(=O)[nH]c(=O)[nH]2)n1-c1ccc(Cl)cc1)NC1CCCC1 | - | - | - | - | - | -
CCCN(CC(=O)Nc1ccccc1C)C(=O)c1oc2ccc(OCC)cc2c1C | - | - | - | - | - | -
C=CCN1c2ccccc2C(=O)C(C)S1(=O)=O (stereo not drawn) | - | - | - | - | - | -
CNS(=O)(=O)c1ccc(NC(=O)c2ccccn2)cc1 | 28 | - | - | - | - | -
CN(Cc1c(C(=O)N/N=C/c2cccc(O)c2)nnn1-c1nonc1N)c1ccccc1 | - | - | - | - | - | -
Cc1nc(C(=O)NCC(=O)c2ccccc2)c(C(F)(F)F)o1 | - | - | - | - | - | -
CC(=O)Nc1ccc(/C=N/N2CCCCC2)cc1 | - | - | 20 | - | - | -
CNC(=S)N/N=C(\C)c1ccc(C)c(C)c1 | - | - | - | 27.2 | - | -
CCC1=C(OC(=O)N(CC)CC)N2C(=O)OC(=NCCOC)[C@]2(Cc2ccccc2)[C@H]2C1=CC[C@H]1C(=O)NC(=O)[C@H]12 | - | - | 26 | - | - | -
Cc1ccc(-n2nnnc2-c2ccco2)cc1 | - | - | - | - | - | -
O=C(COC(=O)c1cccnc1Cl)Nc1cccc(S(=O)(=O)N2CCOCC2)c1 | - | - | - | - | - | -
CNC(=O)c1nnsc1S(=O)c1ccc(Cl)cc1 (stereo not drawn) | - | - | - | 28 | - | -
COc1ccc(CNC(=O)CCNC(=O)C2CCN(S(=O)(=O)c3ccc(OC)cc3)CC2)cc1 | 19 | - | - | - | - | -
COc1ccc(NC(=O)C(C)N2C(=O)c3ccccc3C2=O)c(OC)c1 (stereo not drawn) | - | - | 18 | - | - | -
